Calls of active or inactive are those of the source. No cut-off for these calls is given here. Some results are limits rather than exact numbers.

Data set [1] deals with Mast/stem cell growth factor receptor Kit (Homo sapiens, UniProt P10721). Put plainly: Inhibition of wild type c-KIT phosphorylation at Y823 residue in human COLO320DM cells after 2 hrs by Western blot analysis. Format: cell-based.
For data set [2], the system named is Mast/stem cell growth factor receptor Kit (Homo sapiens), P10721 [UNDEFINED MUTATION]. Kind of data set: Inhibition of c-KIT 560 to 578 deletion mutant in human GISTT1 cells assessed as reduction in S6 phosphorylation at S235/S236 residue at 0.1 uM to 3 uM after 1 hr by Western blot analysis. The format is cell-based. In a few lines:
(§1)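 Serial compound dilutions applied for 1 h to GIST-T1, GIST-T1-T670I (CRISPR/Cas9 T670I knock-in, clone confirmed by Sanger sequencing) or GIST-5R cells in DMEM with 10% FBS. Cells then lysed and phospho-proteins detected by standard Western blotting.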
(A western blot detects proteins with antibodies after separation by electrophoresis.)

Data set [3] in a line: Apparent volume of distribution in Sprague-Dawley rat at 10 mg/kg, po measured after 5 to 720 mins by LC-tandem mass spectrometry analysis. The format is ADME, organism-based. The settings on record: in vivo. The gist of the method: (§2)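 Male Sprague-Dawley rats (190-210 g), fasted 12 h, randomized into two groups: 1 mg/kg i.v. or 10 mg/kg p.o., both formulated in 10% DMSO/90% of 5% glucose water. Blood sampled at 2-720 min (i.v.) or 5-720 min (p.o.). Plasma protein-precipitated with methanol, caffeine internal standard, LC-MS/MS. Noncompartmental analysis; triplicate, ±SD.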

Data set [4] in a line: Tmax in Sprague-Dawley rat at 1 mg/kg, iv measured after 2 to 720 mins by LC-tandem mass spectrometry analysis. The format is ADME, organism-based. The settings on record: in vivo. The gist of the method:
(§3)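 Male Sprague–Dawley rats (190-210 g), fasted 12 h, given 1 mg/kg i.v. or 10 mg/kg p.o. in DMSO/5% glucose water (1:9). Blood sampled at 2–720 min (i.v.) or 5–720 min (p.o.). Plasma proteins precipitated with methanol using caffeine internal standard, then LC-MS/MS. Noncompartmental analysis; F = AUC0-∞ ratio corrected for dose; triplicate ±SD.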

Data set [5] in a line: Antitumor activity against human GIST5R cells xenografted in nude mouse assessed as tumor weight at 25 mg/kg, po administered […] via gavage for 28 days (reference value: 0.59g). The format is functional. In a few lines: (§4)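 Female nu/nu mice (5 weeks old) given subcutaneous right-flank GIST-5R cells in Matrigel. Dosing began at tumors of 200-400 mm3; randomized, 4 mice per group. Daily oral dosing (QD) at 25, 50 or 100 mg/kg in 0.5% methylcellulose/0.4% Tween80, or vehicle alone, for 28 days. Body weight and tumor volume, (W²×L)/2, measured daily; mean±SEM.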

Data set [6] in a line: MRT (0 to infinity) in Sprague-Dawley rat at 10 mg/kg, po measured after 5 to 720 mins by LC-tandem mass spectrometry analysis. Format: ADME, organism-based. The settings on record: in vivo. The gist of the method: as §3
Data set [7] in a line: Antiproliferative activity in mouse BAF3 cells after 72 hrs by CCK8 assay. The format is cell-based. The gist of the method:
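IL-3-independent BaF3 cells carrying tel-c-KIT constructs, grown in RPMI 1640 with 10% FBS. Cells at 1.5-5 × 10^4 cells/mL mixed directly with serial compound dilutions, 72 h at 37 °C, 5% CO2. CCK-8 read-out at 450 nm, normalized to DMSO; GI50 by curve fitting.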
(In general: Tetrazolium assays rely on reduction of a dye to a coloured formazan, in cell work by metabolically active cells.)

Data set [8] concerns the target Platelet-derived growth factor receptor beta (Homo sapiens, UniProt P09619). Put plainly: Binding affinity to wild-type human partial length PDGFRB (V582 to Y1009 residues) expressed in bacterial expression system assessed as enzyme remaining activity at 1 uM by Kinomescan assay relative to control. The gist of the method:
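KINOMEscan competition binding panel of 468 kinases and mutants, compound at 1 μM; binding reported as percent of control.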

In data set [9] the test system is Mast/stem cell growth factor receptor Kit (Homo sapiens), P10721 [V559D,T670I]. Put plainly: Binding affinity to human partial length c-KIT V559D/T670I double mutant (Y545 to D952 residues) expressed in bacterial expression system assessed as enzyme remaining activity at 1 uM by Kinomescan method relative to control. In a few lines:
(§5)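 KINOMEscan binding profile (DiscoverX) run at 1 μM against a panel of 468 kinases and mutants. Read-out is percent of control (%Ctrl) remaining bound.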

Data set [10] is described as follows: Antitumor activity against human GIST5R cells xenografted in nude mouse assessed as tumor weight at 100 mg/kg, po administered […] via gavage for 28 days (reference value: 0.59g). The format is functional. The gist of the method:
as §4
For orientation: Xenograft models place foreign cells or tissue in a host animal.

The nature of data set [11]: Apparent volume of distribution in Sprague-Dawley rat at 1 mg/kg, iv measured after 2 to 720 mins by LC-tandem mass spectrometry analysis. Format: ADME, organism-based. The settings on record: in vivo, read-out: Vz. The gist of the method: as §2
The species entered for another data set is Homo sapiens. Put plainly: Induction of apoptosis in human GIST5R cells harboring c-KIT 560 to 578 deletion/T670I double mutant assessed as increase in cleaved caspase level after 24 hrs by Western blot analysis. Format: functional, cell-based.
Data set [12] relates to Mast/stem cell growth factor receptor Kit (Homo sapiens), P10721 [UNDEFINED MUTATION]. Put plainly: Binding affinity to human partial length c-KIT V559D/[…] double mutant (Y545 to D952 residues) expressed in bacterial expression system assessed as enzyme remaining activity at 1 uM by Kinomescan method relative to control. The gist of the method: as §5
Chain of Mast/stem cell growth factor receptor Kit (Homo sapiens), P10721 [UNDEFINED MUTATION] (P10721 whole entry, looked up, stated change not applied, the tested form may be a part): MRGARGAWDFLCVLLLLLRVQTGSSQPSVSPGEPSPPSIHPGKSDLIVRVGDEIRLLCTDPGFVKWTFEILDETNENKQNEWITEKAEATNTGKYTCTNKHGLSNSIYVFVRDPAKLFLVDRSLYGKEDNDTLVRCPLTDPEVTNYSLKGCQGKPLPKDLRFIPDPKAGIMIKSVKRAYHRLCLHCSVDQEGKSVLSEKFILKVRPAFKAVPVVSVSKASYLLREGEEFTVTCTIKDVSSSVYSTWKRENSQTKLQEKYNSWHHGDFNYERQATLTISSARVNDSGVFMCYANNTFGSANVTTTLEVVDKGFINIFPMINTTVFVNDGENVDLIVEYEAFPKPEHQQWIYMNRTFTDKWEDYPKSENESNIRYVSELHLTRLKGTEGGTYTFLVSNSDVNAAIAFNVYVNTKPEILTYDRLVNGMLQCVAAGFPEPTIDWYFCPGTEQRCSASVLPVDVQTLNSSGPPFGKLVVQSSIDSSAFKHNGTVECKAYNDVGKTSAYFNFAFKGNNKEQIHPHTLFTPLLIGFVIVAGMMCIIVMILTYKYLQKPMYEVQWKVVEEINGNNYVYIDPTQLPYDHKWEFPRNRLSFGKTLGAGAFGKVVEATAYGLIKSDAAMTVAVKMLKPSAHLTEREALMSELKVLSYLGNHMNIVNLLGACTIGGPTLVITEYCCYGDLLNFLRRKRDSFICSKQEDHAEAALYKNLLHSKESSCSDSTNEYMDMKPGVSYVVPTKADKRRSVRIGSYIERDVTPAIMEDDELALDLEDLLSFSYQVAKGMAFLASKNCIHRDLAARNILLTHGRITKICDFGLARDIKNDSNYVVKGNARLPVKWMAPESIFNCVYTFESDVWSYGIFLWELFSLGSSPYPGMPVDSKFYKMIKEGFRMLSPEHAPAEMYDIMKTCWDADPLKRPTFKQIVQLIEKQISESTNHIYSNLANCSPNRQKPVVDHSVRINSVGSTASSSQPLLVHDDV
Data set [13] in a line: Apparent volume of distribution in mouse at 1 mg/kg, iv measured after 2 to 720 mins by LC-tandem mass spectrometry analysis. Format: ADME, organism-based. The settings on record: in vivo, read-out: Vz. The gist of the method: (§6)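 Mice dosed 1 mg/kg i.v. or 10 mg/kg p.o.; plasma drug levels by LC-MS/MS, parameters by noncompartmental analysis; values not from triplicate testing.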

Data set [14] has as its system Mast/stem cell growth factor receptor Kit (Homo sapiens), P10721 [UNDEFINED MUTATION]. Kind of data set: Inhibition of c-KIT 560 to 578 deletion mutant in human GISTT1 cells assessed as reduction in c-KIT autophosphorylation at Y823 residue at 0.1 uM to 3 uM after 1 hr by Western blot analysis. Format: cell-based. The gist of the method:
as §1

A short description of data set [15]: Half-life in Sprague-Dawley rat at 1 mg/kg, iv measured after 2 to 720 mins by LC-tandem mass spectrometry analysis. Format: ADME, organism-based. The settings on record: in vivo. In a few lines:
as §2

Another data set relates to Mus musculus. Kind of data set: Effect on body weight in nude mouse xenografted with human GIST5R cells at 25 to 100 mg/kg, po administered […] via gavage for 28 days. Format: ADME, organism-based. The settings on record: in vivo, 672 h. In a few lines:
as §4

Data set [16] concerns Mast/stem cell growth factor receptor Kit (Homo sapiens), P10721 [UNDEFINED MUTATION]. Put plainly: Inhibition of c-KIT 560 to 578 deletion/T670I double mutant in human GISTT1 cells assessed as reduction in c-KIT autophosphorylation at Y823 residue at 0.1 uM to 3 uM after 1 hr by Western blot analysis. Format: cell-based. In a few lines:
as §1

Data set [17] can be described thus: Cmax in mouse at 10 mg/kg, po measured after 5 to 720 mins by LC-tandem mass spectrometry analysis. The format is ADME, organism-based. Also noted: dose 10 mg/kg, route oral. The settings on record: in vivo. The gist of the method:
as §6

Data set [18] has as its target Serine/threonine-protein kinase PAK 2 (Homo sapiens, UniProt Q13177). Put plainly: Inhibition of wild-type human partial length PAK2 (P151 to R525 residues) expressed in bacterial expression system after 1 hr by Z-LYTE assay.
Data set [19] is described as follows: AUC (0 to t) in Sprague-Dawley rat at 10 mg/kg, po measured after 5 to 720 mins by LC-tandem mass spectrometry analysis. The format is ADME, organism-based. The settings on record: in vivo. In a few lines:
as §2

Data set [20] relates to Mast/stem cell growth factor receptor Kit (Homo sapiens), P10721 [UNDEFINED MUTATION]. Put plainly: Inhibition of c-KIT 560 to 578 deletion/T670I double mutant in human GIST5R cells assessed as reduction in c-KIT autophosphorylation at Y703 residue at 0.1 uM to 3 uM after 1 hr by Western blot analysis. The format is cell-based. The gist of the method:
as §1

Chain of Serine/threonine-protein kinase PAK 2 (Q13177 whole entry, the tested form may be a part): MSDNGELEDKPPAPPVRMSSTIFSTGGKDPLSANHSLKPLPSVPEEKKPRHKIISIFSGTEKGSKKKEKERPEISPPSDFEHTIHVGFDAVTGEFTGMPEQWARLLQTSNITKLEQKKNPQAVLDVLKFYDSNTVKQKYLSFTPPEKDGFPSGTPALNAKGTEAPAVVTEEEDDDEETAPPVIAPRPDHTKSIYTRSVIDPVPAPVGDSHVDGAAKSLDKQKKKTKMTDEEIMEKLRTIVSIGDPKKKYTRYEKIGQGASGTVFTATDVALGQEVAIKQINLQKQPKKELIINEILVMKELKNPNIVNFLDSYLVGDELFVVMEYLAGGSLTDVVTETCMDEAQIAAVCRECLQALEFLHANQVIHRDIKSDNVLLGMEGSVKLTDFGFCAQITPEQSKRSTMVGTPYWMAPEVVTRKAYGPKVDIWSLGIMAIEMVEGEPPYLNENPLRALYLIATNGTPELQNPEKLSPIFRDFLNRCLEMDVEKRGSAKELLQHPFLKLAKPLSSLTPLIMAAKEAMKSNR
Chain of Platelet-derived growth factor receptor beta (P09619 whole entry, the tested form may be a part): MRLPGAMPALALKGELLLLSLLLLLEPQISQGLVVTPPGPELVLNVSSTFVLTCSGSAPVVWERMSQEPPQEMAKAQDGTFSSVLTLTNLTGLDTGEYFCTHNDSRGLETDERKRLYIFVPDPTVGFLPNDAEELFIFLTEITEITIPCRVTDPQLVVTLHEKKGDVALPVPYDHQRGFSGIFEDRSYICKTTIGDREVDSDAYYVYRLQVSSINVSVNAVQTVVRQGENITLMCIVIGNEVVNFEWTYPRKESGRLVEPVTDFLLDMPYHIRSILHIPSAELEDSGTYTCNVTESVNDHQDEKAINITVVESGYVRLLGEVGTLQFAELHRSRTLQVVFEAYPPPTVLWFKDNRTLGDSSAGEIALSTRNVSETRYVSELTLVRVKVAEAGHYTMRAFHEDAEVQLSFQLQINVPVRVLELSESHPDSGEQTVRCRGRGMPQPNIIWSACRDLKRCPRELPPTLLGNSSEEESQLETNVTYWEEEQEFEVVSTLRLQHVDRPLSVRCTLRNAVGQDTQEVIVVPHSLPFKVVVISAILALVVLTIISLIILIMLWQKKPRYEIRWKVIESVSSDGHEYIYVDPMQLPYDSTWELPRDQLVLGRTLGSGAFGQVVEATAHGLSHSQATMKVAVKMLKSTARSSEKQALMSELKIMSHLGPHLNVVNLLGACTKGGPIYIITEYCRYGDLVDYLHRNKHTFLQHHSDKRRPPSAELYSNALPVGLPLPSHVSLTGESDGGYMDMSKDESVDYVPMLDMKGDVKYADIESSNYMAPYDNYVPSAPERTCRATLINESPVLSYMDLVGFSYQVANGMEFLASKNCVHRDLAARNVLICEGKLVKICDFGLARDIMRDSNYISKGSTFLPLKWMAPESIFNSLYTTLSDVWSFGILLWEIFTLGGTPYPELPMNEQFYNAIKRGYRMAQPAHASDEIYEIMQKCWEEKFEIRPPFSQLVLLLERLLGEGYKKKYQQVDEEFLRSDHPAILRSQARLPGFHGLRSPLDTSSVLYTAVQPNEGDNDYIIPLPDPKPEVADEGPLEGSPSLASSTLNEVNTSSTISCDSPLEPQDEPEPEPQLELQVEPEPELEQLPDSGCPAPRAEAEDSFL
Chain of Mast/stem cell growth factor receptor Kit (Homo sapiens), P10721 [V559D,T670I] (P10721 whole entry V559D/T670I, the tested form may be a part): as the sequence (P10721 whole entry, looked up, stated change not applied, the tested form may be a part) above, with V559D, T670I counted along it
Chain of Mast/stem cell growth factor receptor Kit (P10721 whole entry): as the sequence (P10721 whole entry, looked up, stated change not applied, the tested form may be a part) above

Consider `O=C(CC(=O)Nc1ccc2c(/C=C/c3ccccn3)n[nH]c2c1)Nc1cccc(F)c1`, for which, in data set [1], the EC50 (usually the concentration giving half of the maximal effect) was determined as 2.05 µM. The inhibition entry in data set [2], in data set [14], in [16] and in data set [20] was “Active” in each case. In addition, the Vz in data set [3] stood at 86.8 L/kg. For the same molecule, the Tmax (in general, the time at which the peak concentration occurs) in data set [4] was 1.02 min. The Activity in data set [5] is 0.33 g; in data set [8], 0%; in data set [9], below 1%; in data set [10], 0.1 g; in the data set listed under Homo sapiens it was “Dose-dependent effect”; in [12], below 1%. For the same molecule, the Activity entry in the data set with Mus musculus is reported as “Non-Toxic”. Moreover, in data set [6], the MRT inf – broadly, the average time that molecules of a dose stay in the body – came out at 5.4 h. In data set [7], halving of growth (GI50 at 72 h) required 3.97 µM. In addition, the Vd is 49.3 L/kg in data set [11] and 5.7 L/kg in [13]. In data set [15], the half-life (commonly the time in which the quantity being followed falls by half) was 10.4 h. In addition, the concentration in [17] peaked (Cmax) at 1120 ng/mL. In data set [18], the IC50 (usually the concentration needed to halve the response being measured) was above 10 µM. Moreover, the AUC(0-t) (as a rule, the area under the concentration-time curve up to a stated or last time point) in [19] is 712 ng·h/mL.

Source of the values: ChEMBL document CHEMBL4304743, “Discovery of ( E)- N1-(3-Fluorophenyl)- N3-(3-(2-(pyridin-2-yl)vinyl)-1 H-indazol-6-yl)malonamide (CHMFL-KIT-033) as a Novel c-KIT T670I Mutant Selective Kinase Inhibitor for Gastrointestinal Stromal Tumors (GISTs)” (J Med Chem, 2019).
